ChEMBL document CHEMBL2177052, “Rapid and efficient synthesis of a novel series of substituted aminobenzosuberone derivatives as potent, selective, non-peptidic neutral aminopeptidase inhibitors” (Bioorg Med Chem, 2012)

Assays:
Cytosol aminopeptidase [1] = target: T1, Cytosol aminopeptidase (Bos taurus, UniProt P00727); experiment: Competitive inhibition of bovine LAPc using L-leucine-p-nitroanilide as substrate by spectrophotometric analysis
T1 sequence (P00727 whole entry): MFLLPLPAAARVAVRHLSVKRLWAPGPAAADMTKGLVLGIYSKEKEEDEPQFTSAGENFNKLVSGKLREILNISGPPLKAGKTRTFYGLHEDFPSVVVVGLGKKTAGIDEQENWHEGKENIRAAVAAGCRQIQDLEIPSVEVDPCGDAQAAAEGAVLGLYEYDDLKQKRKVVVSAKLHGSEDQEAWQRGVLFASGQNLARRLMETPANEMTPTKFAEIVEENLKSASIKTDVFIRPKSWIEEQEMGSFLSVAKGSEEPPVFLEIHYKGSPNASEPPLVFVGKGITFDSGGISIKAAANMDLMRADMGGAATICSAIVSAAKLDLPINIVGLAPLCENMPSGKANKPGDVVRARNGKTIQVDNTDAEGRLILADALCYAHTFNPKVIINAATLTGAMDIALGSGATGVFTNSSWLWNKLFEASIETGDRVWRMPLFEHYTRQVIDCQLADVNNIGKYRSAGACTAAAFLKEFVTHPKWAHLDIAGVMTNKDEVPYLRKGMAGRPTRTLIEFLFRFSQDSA
How it was run: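 Cytosolic leucine aminopeptidase from bovine kidney, 20 Units per assay, in 0.1 M Tris–HCl pH 8.0 with 0.1 mM ZnCl2, 5 mM MnCl2 and 1 M KCl. Km for L-leucine-p-nitroanilide 2 mM. Reaction started by adding enzyme to 1 ml medium at 30 °C. p-Nitroanilide release followed continuously at 405 nm (ε = 10,800 M-1 cm-1) for initial velocities. Ki taken from Dixon plots.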

[2] = target: T2, Leukotriene A-4 hydrolase (Homo sapiens, UniProt P09960); experiment: Competitive inhibition of human recombinant LTA4H using alanine-p-nitroanilide as substrate by spectrophotometric analysis
T2 sequence (P09960 whole entry): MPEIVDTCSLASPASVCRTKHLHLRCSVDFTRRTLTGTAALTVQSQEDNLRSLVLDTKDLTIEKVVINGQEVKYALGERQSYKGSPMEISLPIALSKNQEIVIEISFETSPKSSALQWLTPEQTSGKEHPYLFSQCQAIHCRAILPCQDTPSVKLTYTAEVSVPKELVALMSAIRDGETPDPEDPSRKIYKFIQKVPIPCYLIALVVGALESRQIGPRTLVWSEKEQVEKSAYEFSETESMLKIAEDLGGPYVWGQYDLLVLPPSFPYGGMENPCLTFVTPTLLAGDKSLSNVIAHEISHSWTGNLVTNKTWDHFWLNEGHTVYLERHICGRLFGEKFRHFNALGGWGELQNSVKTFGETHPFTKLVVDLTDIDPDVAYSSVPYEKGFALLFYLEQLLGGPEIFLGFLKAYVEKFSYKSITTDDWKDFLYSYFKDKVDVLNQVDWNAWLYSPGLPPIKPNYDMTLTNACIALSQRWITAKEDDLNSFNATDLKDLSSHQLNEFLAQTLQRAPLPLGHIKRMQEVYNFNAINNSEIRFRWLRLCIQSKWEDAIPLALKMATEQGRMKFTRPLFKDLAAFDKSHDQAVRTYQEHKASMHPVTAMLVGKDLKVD
How it was run: (§1)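 Human LTA4H, 5 µg per assay, in 10 mM Tris–HCl pH 7.5 with 0.1 mM KCl. Alanine-p-nitroanilide used as substrate (Km 2 mM). Enzyme added last to start the 1 ml reaction at 30 °C. Release of p-nitroanilide followed continuously at 405 nm for initial rates. Ki from Dixon plots assuming rapid-equilibrium kinetics.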

Aminopeptidase N [3] = target: T3, Aminopeptidase N (Sus scrofa, UniProt P15145); experiment: Competitive inhibition of pig APN using L-leucine-p-nitroanilide as substrate by spectrophotometric analysis
T3 sequence (P15145 whole entry): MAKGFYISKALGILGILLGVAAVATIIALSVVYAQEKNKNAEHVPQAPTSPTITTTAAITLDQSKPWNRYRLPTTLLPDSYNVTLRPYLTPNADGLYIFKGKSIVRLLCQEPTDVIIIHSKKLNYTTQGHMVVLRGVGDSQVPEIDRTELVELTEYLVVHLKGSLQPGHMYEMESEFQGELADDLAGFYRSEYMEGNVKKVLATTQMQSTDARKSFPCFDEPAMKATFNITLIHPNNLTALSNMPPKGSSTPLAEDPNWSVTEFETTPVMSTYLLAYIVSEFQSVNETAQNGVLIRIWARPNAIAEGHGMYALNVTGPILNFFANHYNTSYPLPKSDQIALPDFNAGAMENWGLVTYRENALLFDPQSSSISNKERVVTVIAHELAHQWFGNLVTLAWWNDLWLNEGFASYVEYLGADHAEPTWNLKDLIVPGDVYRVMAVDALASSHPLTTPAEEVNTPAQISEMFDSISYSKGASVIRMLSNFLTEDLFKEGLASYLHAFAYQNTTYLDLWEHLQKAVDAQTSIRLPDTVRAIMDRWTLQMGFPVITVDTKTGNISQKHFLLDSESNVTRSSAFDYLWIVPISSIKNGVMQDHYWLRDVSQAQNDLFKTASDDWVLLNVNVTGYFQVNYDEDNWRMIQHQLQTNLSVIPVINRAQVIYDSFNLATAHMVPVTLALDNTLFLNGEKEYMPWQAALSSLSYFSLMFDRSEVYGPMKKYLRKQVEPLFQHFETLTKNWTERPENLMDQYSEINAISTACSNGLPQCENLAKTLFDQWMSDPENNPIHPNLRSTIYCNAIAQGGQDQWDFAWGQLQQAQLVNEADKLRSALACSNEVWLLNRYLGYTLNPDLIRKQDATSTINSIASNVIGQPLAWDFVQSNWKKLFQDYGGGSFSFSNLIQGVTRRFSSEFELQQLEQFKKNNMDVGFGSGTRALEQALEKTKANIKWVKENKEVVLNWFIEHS
How it was run: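 Porcine kidney aminopeptidase-N, 1 mUnit per assay, in 0.02 M Tris–HCl pH 7.5 at 30 °C. L-Leucine-p-nitroanilide substrate, Km 0.2 mM. Enzyme addition starts the reaction. Continuous 405 nm read of p-nitroanilide release. Ki from Dixon plots for rapid-equilibrium inhibitors. For slow-binding inhibitors, progress curves were run with 3 nM enzyme and substrate at Km, steady state reached after 1.5 h, and Ki taken from Morrison plots.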

Aminopeptidase N [4] = target: Aminopeptidase N (Homo sapiens, UniProt P15144)
Chain of Aminopeptidase N (Homo sapiens, UniProt P15144) (P15144 whole entry): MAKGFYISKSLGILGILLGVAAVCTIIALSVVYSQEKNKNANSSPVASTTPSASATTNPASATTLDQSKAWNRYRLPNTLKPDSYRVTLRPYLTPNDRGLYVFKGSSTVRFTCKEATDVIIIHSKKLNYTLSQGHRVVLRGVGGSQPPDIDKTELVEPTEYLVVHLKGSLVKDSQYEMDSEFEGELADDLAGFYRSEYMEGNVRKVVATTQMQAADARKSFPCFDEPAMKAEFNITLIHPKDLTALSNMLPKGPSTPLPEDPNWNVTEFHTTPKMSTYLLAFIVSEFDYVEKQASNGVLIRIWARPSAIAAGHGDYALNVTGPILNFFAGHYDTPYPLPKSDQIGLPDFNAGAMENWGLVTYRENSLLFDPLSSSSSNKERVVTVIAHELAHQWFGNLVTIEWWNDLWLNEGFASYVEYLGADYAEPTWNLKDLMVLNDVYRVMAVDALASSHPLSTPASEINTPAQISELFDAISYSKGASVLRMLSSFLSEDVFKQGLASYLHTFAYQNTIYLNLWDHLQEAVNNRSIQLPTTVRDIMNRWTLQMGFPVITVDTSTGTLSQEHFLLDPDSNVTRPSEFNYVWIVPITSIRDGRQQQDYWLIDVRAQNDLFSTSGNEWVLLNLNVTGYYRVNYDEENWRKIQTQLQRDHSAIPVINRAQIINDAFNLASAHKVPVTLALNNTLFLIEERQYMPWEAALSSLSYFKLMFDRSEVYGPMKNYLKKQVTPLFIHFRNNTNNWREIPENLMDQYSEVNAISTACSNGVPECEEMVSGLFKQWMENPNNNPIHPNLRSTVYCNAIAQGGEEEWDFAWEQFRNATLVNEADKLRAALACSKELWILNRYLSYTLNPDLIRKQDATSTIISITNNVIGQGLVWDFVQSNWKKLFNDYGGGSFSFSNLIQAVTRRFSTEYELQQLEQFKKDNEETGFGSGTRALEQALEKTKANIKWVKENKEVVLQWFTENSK

Aminopeptidase N [5] = target: T3, Aminopeptidase N; experiment: Competitive inhibition of pig APN using L-leucine-p-nitroanilide as substrate by Dixon-plot analysis
[6] = target: T2, Leukotriene A-4 hydrolase; experiment: Competitive inhibition of human recombinant LTA4H using alanine-p-nitroanilide as substrate by Dixon-plot analysis; how it was run: as §1
Cytosol aminopeptidase [7] = target: T1, Cytosol aminopeptidase; experiment: Competitive inhibition of bovine LAPc using L-leucine-p-nitroanilide as substrate by Dixon-plot analysis

Ki (Cytosol aminopeptidase [1]) [µM] | Ki [2] [µM] | Ki (Aminopeptidase N [3]) [µM] | Ki (Aminopeptidase N [5]) [µM] | Ki [6] [µM] | Ki (Cytosol aminopeptidase [7]) [µM] | Compound | Ki (Aminopeptidase N [4]) [µM]
> 100 | > 100 | 0.06 |  |  |  | N[C@H]1CCc2ccccc2[C@H](Sc2ccccc2)C1=O (racemic) | 
> 100 | > 100 |  | 12 |  |  | N[C@H]1CCc2ccccc2[C@@H](CCCc2ccccc2)C1=O (racemic) | 
 |  |  | 88 | 470 |  | N[C@H]1CCc2ccccc2[C@H](CCc2ccccc2)C1=O (racemic) | 
> 100 | > 100 |  | 13 |  |  | N[C@H]1CCc2ccccc2[C@@H](Cc2ccccc2)C1=O (racemic) | 
> 100 | > 100 | 0.06 |  |  |  | N[C@H]1CCc2ccccc2[C@@H](Sc2ccccc2)C1=O (racemic) | 
> 1000 |  |  |  |  |  | NC1Cc2ccccc2CC1=O (stereo not given) | 
> 100 | > 100 |  | 22 |  |  | N[C@H]1CCc2ccccc2[C@@H](CCc2ccccc2)C1=O (racemic) | 
 | > 100 | 0.083 |  |  | 40 | N[C@H]1CCc2ccccc2[C@H](SCc2ccccc2)C1=O (racemic) | 
> 1000 | > 1000 |  | 0.3 |  |  | N[C@H]1CCc2ccccc2[C@H](F)C1=O (racemic) | 
 |  |  | 80 | 380 |  | N[C@H]1CCc2ccccc2/C(=C/c2ccccc2)C1=O | 

Compound | Ki (Cytosol aminopeptidase [1]) [µM] | Ki [2] [µM] | Ki (Aminopeptidase N [3]) [µM] | Ki (Aminopeptidase N [5]) [µM] | Ki [6] [µM] | Ki (Cytosol aminopeptidase [7]) [µM] | Ki (Aminopeptidase N [4]) [µM]
N[C@H]1CCc2ccccc2CC1=O | > 1000 | > 1000 |  | 1 |  |  | 1
